{"source": "ChEMBL document CHEMBL5303300", "about": "“EUbOPEN Chemogenomics Library - Multiplex” (2023)", "test_system": "U2OS", "test": "Multiplex assay against U2OS", "format": "toxicity, cell-based", "conditions": "human, number of replicates 2", "how_it_was_run": "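Compound was added to live cells that had been stained at seeding with Hoechst33342, BioTracker Green Microtubule Cytoskeleton Dye, MitoTracker Red and Annexin V Alexa Fluor 680, and imaging followed on a CQ1 microscope at 37°C and 5% CO2. CellPathfinder machine-learning gating divided cells into Hoechst high-intensity objects or normal cells, normal cells into healthy, pyknosed or fragmented nuclei, and pyknosed cells into mitotic or apoptotic. Tubulin, mitochondrial-mass and membrane-permeability phenotypes are per cents of healthy-nucleus cells.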", "key": {"[1]": {"conditions": "12 h, 1 µM, compound concentration 1 uM"}, "[2]": {"conditions": "12 h, 10 µM, compound concentration 10 uM"}, "[3]": {"conditions": "24 h, 1 µM, compound concentration 1 uM"}, "[4]": {"conditions": "24 h, 10 µM, compound concentration 10 uM"}, "[5]": {"conditions": "48 h, 1 µM, compound concentration 1 uM"}, "[6]": {"conditions": "48 h, 10 µM, compound concentration 10 uM"}}, "note": "Where “and” joins values, the source holds several entries; their conditions need not be identical. Identical values can stand only once.", "data": [{"smiles": "O=C(NCc1ccc(F)cc1)N1CCN2C(=O)OC(c3ccccc3)(c3ccccc3)C2C1", "note": "(stereo not drawn)", "values": [{"measurement": "Population Apoptotic (%)", "setting": "[1]", "result": "80% and 46%"}, {"measurement": "Population Fragmented Nuclei (%)", "setting": "[1]", "result": "11% and 2%"}, {"measurement": "Population Healthy Nuclei (%)", "setting": "[1]", "result": "69% and 86%"}, {"measurement": "Population Hoechst High Intensity Objects (%)", "setting": "[1]", "result": "3% and 0%"}, {"measurement": "Population Membrane Permeable-Phenotype (%)", "setting": "[1]", "result": "0% and 3%"}, {"measurement": "Population Mitochondria Different-Phenotype (%)", "setting": "[1]", "result": "0% and 1%"}, {"measurement": "Population Mitotic Cells (%)", "setting": "[1]", "result": "20% and 53%"}, {"measurement": "Population Normal (%)", "setting": "[1]", "result": "96% and 100%"}, {"measurement": "Population Pyknosed Nuclei (%)", "setting": "[1]", "result": "19% and 10%"}, {"measurement": "Population Tubulin-Different-Phenotype (%)", "setting": "[1]", "result": "61% and 62%"}, {"measurement": "Population Apoptotic (%)", "setting": "[2]", "result": "62% and 43%"}, {"measurement": "Population Fragmented Nuclei (%)", "setting": "[2]", "result": "7% and 4%"}, {"measurement": "Population Healthy Nuclei (%)", "setting": "[2]", "result": "71% and 86%"}, {"measurement": "Population Hoechst High Intensity Objects (%)", "setting": "[2]", "result": 0, "unit": "%"}, {"measurement": "Population Membrane Permeable-Phenotype (%)", "setting": "[2]", "result": "22% and 24%"}, {"measurement": "Population Mitochondria Different-Phenotype (%)", "setting": "[2]", "result": "22% and 17%"}, {"measurement": "Population Mitotic Cells (%)", "setting": "[2]", "result": "37% and 56%"}, {"measurement": "Population Normal (%)", "setting": "[2]", "result": "100% and 99%"}, {"measurement": "Population Pyknosed Nuclei (%)", "setting": "[2]", "result": "21% and 9%"}, {"measurement": "Population Tubulin-Different-Phenotype (%)", "setting": "[2]", "result": "88% and 60%"}, {"measurement": "Population Apoptotic (%)", "setting": "[3]", "result": "47% and 81%"}, {"measurement": "Population Fragmented Nuclei (%)", "setting": "[3]", "result": "2% and 8%"}, {"measurement": "Population Healthy Nuclei (%)", "setting": "[3]", "result": "88% and 58%"}, {"measurement": "Population Hoechst High Intensity Objects (%)", "setting": "[3]", "result": "0% and 2%"}, {"measurement": "Population Membrane Permeable-Phenotype (%)", "setting": "[3]", "result": "2% and 5%"}, {"measurement": "Population Mitochondria Different-Phenotype (%)", "setting": "[3]", "result": 0, "unit": "%"}, {"measurement": "Population Mitotic Cells (%)", "setting": "[3]", "result": "52% and 18%"}, {"measurement": "Population Normal (%)", "setting": "[3]", "result": "100% and 97%"}, {"measurement": "Population Tubulin-Different-Phenotype (%)", "setting": "[3]", "result": "72% and 45%"}, {"measurement": "Population Apoptotic (%)", "setting": "[4]", "result": "75% and 72%"}, {"measurement": "Population Fragmented Nuclei (%)", "setting": "[4]", "result": "2% and 6%"}, {"measurement": "Population Healthy Nuclei (%)", "setting": "[4]", "result": "64% and 78%"}, {"measurement": "Population Hoechst High Intensity Objects (%)", "setting": "[4]", "result": 0, "unit": "%"}, {"measurement": "Population Membrane Permeable-Phenotype (%)", "setting": "[4]", "result": "37% and 16%"}, {"measurement": "Population Mitochondria Different-Phenotype (%)", "setting": "[4]", "result": "45% and 36%"}, {"measurement": "Population Mitotic Cells (%)", "setting": "[4]", "result": "25% and 28%"}, {"measurement": "Population Normal (%)", "setting": "[4]", "result": 100, "unit": "%"}, {"measurement": "Population Pyknosed Nuclei (%)", "setting": "[4]", "result": "32% and 15%"}, {"measurement": "Population Tubulin-Different-Phenotype (%)", "setting": "[4]", "result": "83% and 53%"}, {"measurement": "Population Apoptotic (%)", "setting": "[5]", "result": "37% and 90%"}, {"measurement": "Population Healthy Nuclei (%)", "setting": "[5]", "result": "90% and 62%"}, {"measurement": "Population Hoechst High Intensity Objects (%)", "setting": "[5]", "result": "0% and 1%"}, {"measurement": "Population Membrane Permeable-Phenotype (%)", "setting": "[5]", "result": "1% and 9%"}, {"measurement": "Population Mitochondria Different-Phenotype (%)", "setting": "[5]", "result": 0, "unit": "%"}, {"measurement": "Population Normal (%)", "setting": "[5]", "result": "100% and 98%"}, {"measurement": "Population Pyknosed Nuclei (%)", "setting": "[5]", "result": "6% and 18%"}, {"measurement": "Population Tubulin-Different-Phenotype (%)", "setting": "[5]", "result": "86% and 48%"}, {"measurement": "Population Apoptotic (%)", "setting": "[6]", "result": "75% and 73%"}, {"measurement": "Population Fragmented Nuclei (%)", "setting": "[6]", "result": "7% and 5%"}, {"measurement": "Population Healthy Nuclei (%)", "setting": "[6]", "result": "57% and 75%"}, {"measurement": "Population Hoechst High Intensity Objects (%)", "setting": "[6]", "result": 0, "unit": "%"}, {"measurement": "Population Membrane Permeable-Phenotype (%)", "setting": "[6]", "result": "12% and 20%"}, {"measurement": "Population Mitochondria Different-Phenotype (%)", "setting": "[6]", "result": "37% and 19%"}, {"measurement": "Population Mitotic Cells (%)", "setting": "[6]", "result": "25% and 26%"}, {"measurement": "Population Normal (%)", "setting": "[6]", "result": 100, "unit": "%"}, {"measurement": "Population Pyknosed Nuclei (%)", "setting": "[6]", "result": "35% and 18%"}, {"measurement": "Population Tubulin-Different-Phenotype (%)", "setting": "[6]", "result": "68% and 42%"}]}, {"smiles": "COc1cc(C(=O)NC2CCN(C)CC2)ccc1Nc1ncc(C(F)(F)F)c(NCc2ccc(C)cc2N(C)S(C)(=O)=O)n1.O=CO.O=CO", "values": [{"measurement": "Population Apoptotic (%)", "setting": "[1]", "result": "50% and 69%"}, {"measurement": "Population Fragmented Nuclei (%)", "setting": "[1]", "result": "6% and 5%"}, {"measurement": "Population Healthy Nuclei (%)", "setting": "[1]", "result": "81% and 80%"}, {"measurement": "Population Hoechst High Intensity Objects (%)", "setting": "[1]", "result": 0, "unit": "%"}, {"measurement": "Population Membrane Permeable-Phenotype (%)", "setting": "[1]", "result": "7% and 20%"}, {"measurement": "Population Mitotic Cells (%)", "setting": "[1]", "result": "50% and 30%"}, {"measurement": "Population Normal (%)", "setting": "[1]", "result": 100, "unit": "%"}, {"measurement": "Population Pyknosed Nuclei (%)", "setting": "[1]", "result": "12% and 14%"}, {"measurement": "Population Tubulin-Different-Phenotype (%)", "setting": "[1]", "result": "38% and 40%"}, {"measurement": "Population Apoptotic (%)", "setting": "[2]", "result": "66% and 81%"}, {"measurement": "Population Healthy Nuclei (%)", "setting": "[2]", "result": 25, "unit": "%"}, {"measurement": "Population Hoechst High Intensity Objects (%)", "setting": "[2]", "result": "1% and 3%"}, {"measurement": "Population Membrane Permeable-Phenotype (%)", "setting": "[2]", "result": "38% and 48%"}, {"measurement": "Population Mitochondria Different-Phenotype (%)", "setting": "[2]", "result": "84% and 69%"}, {"measurement": "Population Mitotic Cells (%)", "setting": "[2]", "result": "33% and 18%"}, {"measurement": "Population Normal (%)", "setting": "[2]", "result": "98% and 96%"}, {"measurement": "Population Pyknosed Nuclei (%)", "setting": "[2]", "result": "47% and 66%"}, {"measurement": "Population Tubulin-Different-Phenotype (%)", "setting": "[2]", "result": "100% and 96%"}, {"measurement": "Population Apoptotic (%)", "setting": "[3]", "result": "42% and 74%"}, {"measurement": "Population Fragmented Nuclei (%)", "setting": "[3]", "result": "4% and 5%"}, {"measurement": "Population Healthy Nuclei (%)", "setting": "[3]", "result": "74% and 79%"}, {"measurement": "Population Hoechst High Intensity Objects (%)", "setting": "[3]", "result": 0, "unit": "%"}, {"measurement": "Population Membrane Permeable-Phenotype (%)", "setting": "[3]", "result": "4% and 8%"}, {"measurement": "Population Mitochondria Different-Phenotype (%)", "setting": "[3]", "result": "30% and 36%"}, {"measurement": "Population Mitotic Cells (%)", "setting": "[3]", "result": "57% and 25%"}, {"measurement": "Population Normal (%)", "setting": "[3]", "result": 100, "unit": "%"}, {"measurement": "Population Pyknosed Nuclei (%)", "setting": "[3]", "result": "21% and 15%"}, {"measurement": "Population Tubulin-Different-Phenotype (%)", "setting": "[3]", "result": "26% and 35%"}, {"measurement": "Population Apoptotic (%)", "setting": "[4]", "result": "96% and 93%"}, {"measurement": "Population Healthy Nuclei (%)", "setting": "[4]", "result": "6% and 7%"}, {"measurement": "Population Hoechst High Intensity Objects (%)", "setting": "[4]", "result": "3% and 5%"}, {"measurement": "Population Membrane Permeable-Phenotype (%)", "setting": "[4]", "result": "75% and 80%"}, {"measurement": "Population Mitochondria Different-Phenotype (%)", "setting": "[4]", "result": "100% and 86%"}, {"measurement": "Population Mitotic Cells (%)", "setting": "[4]", "result": "4% and 6%"}, {"measurement": "Population Normal (%)", "setting": "[4]", "result": "96% and 94%"}, {"measurement": "Population Pyknosed Nuclei (%)", "setting": "[4]", "result": "43% and 78%"}, {"measurement": "Population Tubulin-Different-Phenotype (%)", "setting": "[4]", "result": "100% and 93%"}, {"measurement": "Population Apoptotic (%)", "setting": "[5]", "result": "64% and 83%"}, {"measurement": "Population Fragmented Nuclei (%)", "setting": "[5]", "result": "12% and 4%"}, {"measurement": "Population Healthy Nuclei (%)", "setting": "[5]", "result": "50% and 68%"}, {"measurement": "Population Hoechst High Intensity Objects (%)", "setting": "[5]", "result": "1% and 0%"}, {"measurement": "Population Membrane Permeable-Phenotype (%)", "setting": "[5]", "result": "6% and 7%"}, {"measurement": "Population Mitochondria Different-Phenotype (%)", "setting": "[5]", "result": "20% and 28%"}, {"measurement": "Population Mitotic Cells (%)", "setting": "[5]", "result": "35% and 16%"}, {"measurement": "Population Normal (%)", "setting": "[5]", "result": "98% and 99%"}, {"measurement": "Population Pyknosed Nuclei (%)", "setting": "[5]", "result": "37% and 26%"}, {"measurement": "Population Tubulin-Different-Phenotype (%)", "setting": "[5]", "result": "24% and 46%"}, {"measurement": "Population Apoptotic (%)", "setting": "[6]", "result": 92, "unit": "%"}, {"measurement": "Population Healthy Nuclei (%)", "setting": "[6]", "result": "5% and 9%"}, {"measurement": "Population Hoechst High Intensity Objects (%)", "setting": "[6]", "result": "0% and 3%"}, {"measurement": "Population Membrane Permeable-Phenotype (%)", "setting": "[6]", "result": "100% and 73%"}, {"measurement": "Population Mitochondria Different-Phenotype (%)", "setting": "[6]", "result": "66% and 73%"}, {"measurement": "Population Mitotic Cells (%)", "setting": "[6]", "result": 7, "unit": "%"}, {"measurement": "Population Normal (%)", "setting": "[6]", "result": "100% and 96%"}, {"measurement": "Population Pyknosed Nuclei (%)", "setting": "[6]", "result": "49% and 76%"}, {"measurement": "Population Tubulin-Different-Phenotype (%)", "setting": "[6]", "result": 100, "unit": "%"}]}]}
